Source: PubChem BioAssay
MT1-MMP act inh: inhibitors of human MT1-MMP activation. HT1080 RFP-PRO-GFP cells, GFP/RFP ratio fluorescence, overnight; percent of plate control window, DMSO zero. 360,000 compounds, 0.061% hits. AID 651647. P50281. GFP/RFP ratio change, % at 20 µM;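 active = GFP/RFP ratio change of at least 30% with cell ATP level not reduced by more than half and red fluorescence within 50% of control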
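Assay system – RFP-PRO-GFP reporter HT1080 cells · Compound dosing – single dose of 20 µM compound, 1% DMSO final · Incubation – overnight compound exposure at 37 °C · Measure – GFP/RFP fluorescence ratio · Benchmarks – DMSO wells and RFP-L50D-GFP cells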
DAGLB inh: diacylglycerol lipase beta (human) inhibition; Q8NCG7; HEK293T DAGLB membrane lysate, EnzChek fluorogenic substrate; inhibition, % at 5.17 µM; 340,000 compounds, 0.059% hits; AID 504411; in the data active = inhibition above about 34%;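 also: 0% = enzyme with vehicle and 100% = wells lacking enzyme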
Cardio protect: modulators protecting cardiomyocytes from myocardial damage. H9c2 cardiomyocytes, H2O2 injury protection, ATPLite, 2 h. AID 588492. 360,000 compounds, 0.63% hits. protection from H2O2 cell death, % at 20 µM;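 active = compounds giving at least 50% protection of heart cells from peroxide-induced death in the single-dose screen, raw or plate-pattern-corrected value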;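 also: 0% = DMSO wells with peroxide and 100% = DMSO wells without peroxide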
H9c2 TAG inh: triacylglycerol accumulation inhibition; H9c2 cells, Nile Red lipid (TAG) fluorescence; cells loaded with 200 µM oleic acid; inhibition, % at 12.5 µM; 230,000 compounds, 0.66% hits; AID 651582;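 active = pattern-corrected inhibition of lipid staining of at least 50% with the nuclear-stain viability signal not falling by more than 50%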;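 also: 0% = DMSO wells and 100% = triacsin C control wells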
DDE Tn7 FP inh: disrupts Tn7 cyclic peptide binding to fibrin D-Dimer-E complex; 370,000 compounds, 0.13% hits; P02675; FP displacement of FITC-Tn7 peptide from fibrin DD(E); 0% = median of compound wells per plate; inhibition, % at 8.3 µM;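 active = inhibition above the mean of compounds falling within the control limits plus 3 SD of them, cut at about 14% in these data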;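 also: 0% = plate median of compound wells and 100% = 10 µM Aha-Tn7 peptide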
Target sequence (P02675 whole entry, looked up): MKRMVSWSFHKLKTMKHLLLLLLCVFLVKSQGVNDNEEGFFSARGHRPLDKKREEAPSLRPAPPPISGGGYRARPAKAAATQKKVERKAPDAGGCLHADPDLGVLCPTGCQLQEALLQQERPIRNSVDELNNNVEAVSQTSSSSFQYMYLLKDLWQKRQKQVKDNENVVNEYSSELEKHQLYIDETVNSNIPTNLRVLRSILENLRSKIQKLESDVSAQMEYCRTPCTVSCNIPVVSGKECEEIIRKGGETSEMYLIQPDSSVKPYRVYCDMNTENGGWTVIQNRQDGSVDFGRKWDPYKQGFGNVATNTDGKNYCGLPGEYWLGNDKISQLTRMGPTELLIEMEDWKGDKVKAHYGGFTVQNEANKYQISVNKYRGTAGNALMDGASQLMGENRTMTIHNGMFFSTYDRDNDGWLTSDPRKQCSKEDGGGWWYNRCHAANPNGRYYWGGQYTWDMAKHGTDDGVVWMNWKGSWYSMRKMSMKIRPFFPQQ
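Assay system: human fibrin DD(E) protein / Input: 2 µM fibrin DD(E) / Benchmarks: high control of 10 µM Aha-Tn7 peptide / Measured by: fluorescence polarization of the labelled Tn7 tracer / Medium: Tris buffer with calcium and detergent, pH 7.8 / Timing: 10 min compound pre-incubation, 3 h probe incubation at room temperature / Repeats: one replicate per compound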
DDE Tn6 FP inh: DD(E)-Tn6 binding inhibition, primary FP screen; P02675; Fibrin DD(E) TRITC-Tn6 fluorescence polarization displacement; inhibition, % at 8.3 µM; 370,000 compounds, 0.21% hits; AID 720509;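 active = inhibition above a per-campaign cutoff: mean of compounds within control limits plus 3 SD, cut at about 15% in these data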;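 also: 0% = median of all compound wells on the plate and 100% = blocking peptide control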
Starred values were filed as active, the others as inactive; nt = no result given; ! = not confirmed by another sample. A selection: hits, their analogues and other compounds. The true share with any hit is near 1.4%.

SMILES	MT1-MMP act inh	DAGLB inh	Cardio protect	H9c2 TAG inh	DDE Tn7 FP inh	DDE Tn6 FP inh
C/C(=N\NC(=O)COc1ccccc1-c1ccccc1)c1ccc(O)cc1O	-7.5	-3.4	54.5*	1.9	0.6	-4.3
COc1cc(/C=C(\C#N)c2nc3ccccc3[nH]2)ccc1Oc1ccc([N+](=O)[O-])cn1	-52.2	-1.8	75.8*	nt	-5.1	-12.6
CC1CCN(S(=O)(=O)c2ccc(NC(=O)Cn3nnc(-c4ccccc4)n3)cc2)CC1	8.0	-9.4	-10.8	nt	-3.7	19.2*
CC(NCc1ccco1)C(=O)N1CCN(c2cccc(C(F)(F)F)c2)CC1 (centres undefined)	nt	nt	nt	nt	-3.3	1.8
O=C1c2ccc3c4c(ccc(c24)C(=O)N1c1cccc(O)c1)C(=O)N(c1cccc(O)c1)C3=O	-1.2	5.8	-2.3	67.9*	0.7	-20.3
COc1ccc(S[C@]2(C(=O)N(C)C)CC(=O)N(c3ccc(Cl)cc3)[C@@H]2c2ccc(OC)cc2)cc1	nt	nt	nt	nt	-2.2	1.6
COc1ccc(CNC(=O)C(c2ccc(C)cc2)N(Cc2cccs2)C(=O)c2ccc3c(c2)OCCO3)cc1 (centres undefined)	-42.2	-3.3	61.2*	nt	0.8	-3.3
CCN1C(=O)CC(c2ccccc2)N(C2CCCC2)c2nc(Nc3ccc(C(=O)NC4CCN(C)CC4)cc3OC)ncc21 (centres undefined)	8.7	3.4	-12.0	36.5	nt	nt
COc1ccc(C(C(=O)NC2CCCCC2)N(Cc2cccs2)C(=O)Cc2c[nH]c3ccccc23)cc1OC (centres undefined)	-3.3	-0.8	52.2*	nt	4.3	-3.1
CCCCCCCCCCCCCCCC[n+]1cccc(C(=O)N(CC)CC)c1	-8.7	3.7	-25.1	58.6*!	-5.6	-4.0
Cc1ccc(C(=O)N/N=C\c2cc3c(cc2Br)OCO3)s1	-1.1	-1.8	-1.5	nt	2.4	-8.6
COc1ccccc1C(=O)CSc1nnc(-c2ccncc2)n1-c1ccc(Cl)cc1	nt	nt	nt	nt	-2.5	-7.3
O=C(/C=C(\c1ccccc1)n1cncn1)c1ccccc1	0.3	-0.8	6.8	nt	-7.7	7.2
CCCCOCCCNC(=O)C[C@H]1C[C@@]2(C(=O)OC)C(=C[C@H](C(C)C)O[C@@H]2C2CC2)N(Cc2ccc(Cl)cc2Cl)C1=O	nt	nt	nt	nt	3.4	9.8
O=C(NC1CCCCC1)C(c1ccc2ncccc2c1)N(Cc1cccs1)C(=O)c1cccs1 (centres undefined)	-4.0	-3.9	51.3*	nt	3.4	-5.0
CCCc1cc(=O)oc2c(CNc3ccc(OCC)cc3)c(O)ccc12	1.4	3.2	59.4*	nt	-2.9	2.5
O=C(/C=C/c1ccccc1)c1cc(Br)ccc(=O)c1O	-5.2	25.1	43.5	nt	1.1	7.0
O=C(NC1CCCCC1)C(c1ccc2ncccc2c1)N(Cc1ccco1)C(=O)c1ccc2c(c1)OCCO2 (centres undefined)	1.1	0.1	55.8*	nt	1.7	4.0
COc1ccc(CCCC(=O)N/N=C/c2cccc(OC)c2O)cc1C	-2.2	-3.3	53.4*	nt	8.7	-0.7
Nc1c(C(=O)NCC2CCCO2)c2nc3ccccc3nc2n1-c1ccccc1 (centres undefined)	5.5	-1.4	55.0*	12.7	-2.5	-1.3
Nc1ccc(C#Cc2ccc3c(=O)c4ccccc4oc3c2)cc1	-7.2	-7.8	-6.6	-9.6	2.9	0.1
N#CCCSc1ccccc1NC(=O)c1cc(=O)c2ccccc2o1	-6.9	0.6	52.2*	nt	0.1	-2.1
NC(=S)N/N=C/c1cccc(O)c1O	-6.4	-1.3	23.7	2.9	3.3	8.0
Cc1cc(C)nc(NS(=O)(=O)c2ccc(NC(=O)C3COc4ccccc4O3)cc2)n1 (centres undefined)	-0.7	nt	-1.0	nt	8.9	-2.0
COc1ccc(C(=O)OCCCN(C)C2CN(Cc3cn(Cc4ccc([N+](=O)[O-])cc4)nn3)S(=O)(=O)C2)cc1OC (centres undefined)	nt	nt	nt	nt	-0.2	-5.1
SMILES	MT1-MMP act inh	DAGLB inh	Cardio protect	H9c2 TAG inh	DDE Tn7 FP inh	DDE Tn6 FP inh
CCn1cc(C(=O)N2CCc3ccccc32)c(=O)c2cc(S(=O)(=O)N3CCOCC3)ccc21	-1.0	-0.8	0.4	8.3	-6.4	3.0
COc1ccc(NC(=O)CSc2nnc(-c3n[nH]c4c3CCC4)n2N)cc1	nt	nt	nt	nt	6.1	1.4
FC(F)(F)c1cccc(Cn2ccc3ccc(-c4ccc5ccn(Cc6cccc(C(F)(F)F)c6)c5c4)cc32)c1	nt	nt	nt	nt	4.1	0.8
CC(=NNc1ccc2ccccc2n1)c1ccccc1O	1.4	-3.8	-15.7	-1.0	3.4	7.0
COc1cccc(/C=N/NC(=O)C[n+]2ccccc2)c1O	1.6	-2.1	-0.8	nt	-8.9	-6.5
CCCCCCCCNS(=O)(=O)CC1NCc2ccccc21 (centres undefined)	nt	nt	nt	nt	-2.4	-1.8
COc1ccc(C(=O)CSc2nnc(-c3ccc(C(C)(C)C)cc3)n2C)cc1	nt	nt	nt	nt	-2.4	8.6
Cc1ccc(C(C(=O)NCc2ccccc2)N(Cc2cccs2)C(=O)c2ccc3c(c2)OCCO3)cc1 (centres undefined)	-31.5	-2.5	55.8*	1.1	3.5	-3.2
CN(C)CCCn1c2c3ccccc3ccc2c2oc(=O)c3ccccc3c21	-49.2	0.8	-9.9	77.8*	17.1*	8.4
Cc1cc(C(=O)N/N=C/c2ccco2)c2ccccc2n1	-0.6	-1.6	5.9	nt	0.7	1.7
CCC[C@H]1[C@@H](N(C)Cc2cccs2)CC[C@@]23CCCN2C(=O)CCC[C@@H]13	nt	nt	nt	nt	1.1	2.4
C=CCOC(=O)C1=C[C@H](c2cn(C(C)=O)c3ccccc23)C[C@H](OCc2ccc(CO)cc2)O1	-6.9	-1.2	50.9*	-63.8	4.7	5.5
COC(=O)[C@]12C[C@H](CC(=O)N3CCSCC3)C(=O)N(CCC3=CCCCC3)C1=C[C@H](C(C)C)O[C@@H]2C1CC1	nt	nt	nt	nt	-7.3	-5.7
C/C(=N\NC(=O)C12CCC(C)(C(=O)O1)C2(C)C)c1ccccc1O (centres undefined)	2.4	1.3	40.1	52.5*	6.1	1.6
CCN1C(N(C)CCc2c[nH]c3ccccc23)=N[C@@H](c2cccc(C(F)(F)F)c2)C(C(=O)OC)=C1C	-3.8	2.9	-13.9	111.8*	nt	nt
COc1cc2oc3cc(C#Cc4ccc(N)cc4)ccc3c(=O)c2cc1OC	-19.6	2.9	71.6*	12.2	3.2	-6.7
O=C(CNC(=O)c1cccc(F)c1)N/N=C/c1cc(Br)ccc1OC(=O)/C=C/c1ccco1	-3.2	4.0	56.6*	5.5	-2.1	-2.2
CC(=O)N1CCN(C(=O)CSc2nc3cccnc3n2C)CC1	nt	nt	nt	nt	1.3	0.0
COC(=O)[C@]12C[C@H](CC(=O)NCC34CC5CC(CC(C5)C3)C4)C(=O)N(CCc3ccc(OC)c(OC)c3)C1=C[C@H](C1CCCC1)O[C@@H]2C	nt	nt	nt	nt	3.4	2.6
Cc1nn(-c2ccccc2)c(C)c1C(=O)OCC(=O)N1c2ccccc2NC(=O)C1(C)C	-5.2	0.4	99.2*	11.9	0.8	0.9
CCc1c2c3n4c1CCC[C@@H]4C[C@@H]3O[Si](C(C)C)(C(C)C)OC(C)C2=O (some centres undefined)	nt	nt	nt	nt	-4.6	-6.2
CCOC(=O)c1sc(N2N=C(C)/C(=C\c3ccc(OCC(=O)OC)cc3)C2=O)nc1C	18.2	15.3	58.1*	nt	0.5	0.8
Nc1cccc(N2C(=O)c3cccc4c(N)ccc(c34)C2=O)c1	-69.9	-41.1	15.5	nt	30.0*	1.1
CC(Oc1ccccc1)C(=O)NNC(=O)c1ccccn1 (centres undefined)	6.5	-4.6	34.9	nt	-3.9	-0.5
COc1ccc(/C=C/c2ccc3cccc(O)c3n2)cc1Br	11.6	-0.5	62.0*	nt	-0.8	4.9
